# According to ChEMBL document CHEMBL5303300, “EUbOPEN Chemogenomics Library - Multiplex” (2023):
# “And” between values parts separate entries of the source, which are not always exact repeats. Equal entries are not always repeated.
# Experiments:
# Format in all cases: toxicity, cell-based
# Fibroblast = experiment: Multiplex assay against human fibroblast; conditions: number of replicates 2
# Procedure, shortened: (§1)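 Per cents of healthy-nucleus cells form the tubulin, mitochondrial-mass and membrane-permeability phenotype values. Live cells were stained at seeding with Hoechst33342, BioTracker Green Microtubule Cytoskeleton Dye, MitoTracker Red and Annexin V Alexa Fluor 680. After compound addition they were imaged on a CQ1 microscope at 37°C and 5% CO2, and CellPathfinder machine-learning gating split them into Hoechst high-intensity objects or normal cells, normal cells into healthy, pyknosed or fragmented nuclei, and pyknosed cells into mitotic or apoptotic.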
# HEK-293T = experiment: Multiplex assay against HEK293T; conditions: human, number of replicates 2; procedure, shortened: as §1
# U2OS = experiment: Multiplex assay against U2OS; conditions: human, number of replicates 2; procedure, shortened: as §1
# [1] = 12 h, 1 µM, compound concentration 1 uM
# [2] = 12 h, 10 µM, compound concentration 10 uM
# [3] = 24 h, 1 µM, compound concentration 1 uM
# [4] = 24 h, 10 µM, compound concentration 10 uM
# [5] = 48 h, 1 µM, compound concentration 1 uM
# [6] = 48 h, 10 µM, compound concentration 10 uM
compound,measurement,setting,value
CS(=O)(=O)c1ccc(NC(=O)c2cccc(COc3ccc(Br)cc3CNCCO)c2)c(Cl)c1.O=CO,Population Apoptotic (%),Fibroblast; [1],47% and 51%
same,Population Fragmented Nuclei (%),Fibroblast; [1],11%
same,Population Healthy Nuclei (%),Fibroblast; [1],64% and 70%
same,Total Cell Count,Fibroblast; [1],184 and 209
same,Population Apoptotic (%),Fibroblast; [2],56%
same,Population Fragmented Nuclei (%),Fibroblast; [2],22% and 14%
same,Population Healthy Nuclei (%),Fibroblast; [2],58% and 59%
same,Total Cell Count,Fibroblast; [2],327 and 259
same,Population Apoptotic (%),Fibroblast; [3],61% and 71%
same,Population Fragmented Nuclei (%),Fibroblast; [3],11%
same,Population Healthy Nuclei (%),Fibroblast; [3],60% and 68%
same,Population Pyknosed Nuclei (%),Fibroblast; [3],19%
same,Total Cell Count,Fibroblast; [3],187 and 198
same,Population Apoptotic (%),Fibroblast; [4],57% and 85%
same,Population Fragmented Nuclei (%),Fibroblast; [4],15% and 18%
same,Population Healthy Nuclei (%),Fibroblast; [4],65% and 64%
same,Total Cell Count,Fibroblast; [4],227 and 235
same,Population Apoptotic (%),Fibroblast; [5],76% and 80%
same,Population Fragmented Nuclei (%),Fibroblast; [5],16% and 17%
same,Population Healthy Nuclei (%),Fibroblast; [5],64% and 70%
same,Population Pyknosed Nuclei (%),Fibroblast; [5],19%
same,Total Cell Count,Fibroblast; [5],178 and 216
same,Population Apoptotic (%),Fibroblast; [6],85% and 87%
same,Population Fragmented Nuclei (%),Fibroblast; [6],16% and 13%
same,Population Healthy Nuclei (%),Fibroblast; [6],70% and 72%
same,Population Pyknosed Nuclei (%),Fibroblast; [6],14%
same,Total Cell Count,Fibroblast; [6],211 and 226
same,Population Healthy Nuclei (%),HEK-293T; [1],83%
same,Population Mitotic Cells (%),HEK-293T; [1],47% and 41%
same,Population Pyknosed Nuclei (%),HEK-293T; [1],14%
same,Total Cell Count,HEK-293T; [1],651 and 549
same,Population Healthy Nuclei (%),HEK-293T; [2],84% and 82%
same,Population Mitotic Cells (%),HEK-293T; [2],37% and 33%
same,Total Cell Count,HEK-293T; [2],462
same,Population Healthy Nuclei (%),HEK-293T; [3],85% and 84%
same,Population Mitotic Cells (%),HEK-293T; [3],46%
same,Population Pyknosed Nuclei (%),HEK-293T; [3],8% and 10%
same,Total Cell Count,HEK-293T; [3],981 and 842
same,Population Healthy Nuclei (%),HEK-293T; [4],82% and 80%
same,Population Mitotic Cells (%),HEK-293T; [4],33% and 32%
same,Population Pyknosed Nuclei (%),HEK-293T; [4],16%
same,Total Cell Count,HEK-293T; [4],436 and 479
same,Population Healthy Nuclei (%),HEK-293T; [5],84% and 85%
same,Population Mitotic Cells (%),HEK-293T; [5],74% and 85%
same,Population Pyknosed Nuclei (%),HEK-293T; [5],4% and 3%
same,Total Cell Count,HEK-293T; [5],1426 and 1953
same,Population Healthy Nuclei (%),HEK-293T; [6],84% and 85%
same,Population Mitotic Cells (%),HEK-293T; [6],21%
same,Population Pyknosed Nuclei (%),HEK-293T; [6],10% and 9%
same,Total Cell Count,HEK-293T; [6],560 and 607
same,Population Apoptotic (%),U2OS; [1],80% and 76%
same,Population Fragmented Nuclei (%),U2OS; [1],11%
same,Population Healthy Nuclei (%),U2OS; [1],76% and 84%
same,Population Hoechst High Intensity Objects (%),U2OS; [1],0%
same,Population Mitotic Cells (%),U2OS; [1],20% and 24%
same,Population Apoptotic (%),U2OS; [2],85% and 71%
same,Population Healthy Nuclei (%),U2OS; [2],50% and 72%
same,Population Hoechst High Intensity Objects (%),U2OS; [2],0%
same,Population Apoptotic (%),U2OS; [3],50% and 79%
same,Population Fragmented Nuclei (%),U2OS; [3],7% and 3%
same,Population Healthy Nuclei (%),U2OS; [3],69% and 78%
same,Population Hoechst High Intensity Objects (%),U2OS; [3],0%
same,Population Mitotic Cells (%),U2OS; [3],50% and 20%
same,Population Apoptotic (%),U2OS; [4],77%
same,Population Healthy Nuclei (%),U2OS; [4],33% and 65%
same,Population Hoechst High Intensity Objects (%),U2OS; [4],0%
same,Population Mitotic Cells (%),U2OS; [4],46% and 22%
same,Population Apoptotic (%),U2OS; [5],83% and 87%
same,Population Fragmented Nuclei (%),U2OS; [5],7%
same,Population Healthy Nuclei (%),U2OS; [5],67% and 79%
same,Population Hoechst High Intensity Objects (%),U2OS; [5],0%
same,Population Apoptotic (%),U2OS; [6],100% and 94%
same,Population Healthy Nuclei (%),U2OS; [6],23% and 57%
same,Population Hoechst High Intensity Objects (%),U2OS; [6],0%
same,Population Mitotic Cells (%),U2OS; [6],0% and 5%
